Measured values published in ChEMBL document CHEMBL4130482, “Synthesis and Antimicrobial Evaluation of Fire Ant Venom Alkaloid Based 2-Methyl-6-alkyl-Δ1,6-piperideines” (J Nat Prod, 2017).
Converted amounts (≈) assume the structure as drawn. The source made the active and inactive calls. The calls are words filed in the database; no cut-off is given here.

Legend:
[1] = tested on: Cryptococcus neoformans; assay: Antimicrobial activity against Cryptococcus neoformans ATCC 90113 after 72 hrs by CLSI method; format: functional, organism-based; settings: ATCC 90113, 72 h
Method in brief: (§1)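 Antifungal susceptibility was tested by a modified CLSI (formerly NCCLS) broth method. Strains were C. neoformans ATCC 90113, C. albicans ATCC 90028, and A. fumigatus ATCC 204305, obtained from ATCC. Amphotericin B served as the positive control.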

[2] = tested on: Candida albicans; assay: Antimicrobial activity against Candida albicans ATCC 90028 after 48 hrs by CLSI method; format: functional, organism-based; method in brief: as §1
[3] = tested on: Enterococcus faecium; assay: Antimicrobial activity against vancomycin-resistant Enterococcus faecium ATCC 700221 at 2 ug/ml by CLSI method; format: functional, organism-based
[4] = tested on: Leishmania donovani; assay: Antileishmanial activity against promastigote form of Leishmania donovani after 72 hrs by Alamar blue assay; format: functional, organism-based
Method in brief: (§2)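 Alamar Blue viability assay on L. donovani promastigotes, axenic amastigotes, THP1-cell amastigotes, and T. brucei trypomastigotes. Organisms at 2 × 10^6 cells/mL were exposed to serially diluted compounds for 72 h at 26 °C. IC50 and IC90 were determined. Test compounds were run up to 10 μg/mL. Values are means with standard deviations from two independent experiments, each in duplicate.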

[5] = tested on: Leishmania donovani; assay: Antileishmanial activity against […] amastigote form of Leishmania donovani after 72 hrs by Alamar blue assay; format: functional, organism-based; method in brief: as §2
[6] = tested on: Leishmania donovani; assay: Antileishmanial activity against amastigote form of Leishmania donovani infected in human THP1 cells after 72 hrs by Alamar blue assay; format: functional, organism-based; settings: THP-1, 72 h; method in brief: as §2
[7] = (§3) Cytotoxicity against human THP1 cells; format: cell-based, THP-1; settings: human, THP-1 cells
Method in brief: (§4)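 Human THP-1 cells were exposed to test compounds at up to 10 μg/mL. Values are from two independent experiments, each with two replicates.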

[8] = tested on: THP-1; assay: as §3; format: cell-based; settings: Homo sapiens, THP-1; method in brief: as §4
[9] = tested on: Aspergillus fumigatus; assay: Antimicrobial activity against Aspergillus fumigatus ATCC 204305 at 20 ug/ml after 48 hrs by CLSI method; format: functional, organism-based
[10] = tested on: Staphylococcus aureus; assay: Antimicrobial activity against methicillin-resistant Staphylococcus aureus ATCC 1708 at 20 ug/ml by CLSI method; format: functional, organism-based
[11] = tested on: Escherichia coli; assay: Antimicrobial activity against Escherichia coli ATCC 2452 at 20 ug/ml by CLSI method; format: functional, organism-based
[12] = tested on: Pseudomonas aeruginosa; assay: Antimicrobial activity against Pseudomonas aeruginosa ATCC 2108 at 20 ug/ml by CLSI method; format: functional, organism-based
[13] = tested on: Candida albicans; assay: Antimicrobial activity against Candida albicans ATCC 90028 at 20 ug/ml after 48 hrs by CLSI method; format: functional, organism-based
[14] = tested on: Enterococcus faecium; assay: Antimicrobial activity against vancomycin-resistant Enterococcus faecium ATCC 700221 at 20 ug/ml by CLSI method; format: functional, organism-based
[15] = tested on: Trypanosoma brucei; assay: Antitrypanosomal activity against trypomastigote form of Trypanosoma brucei after 72 hrs by Alamar blue assay; format: functional, organism-based; method in brief: as §2
[16] = tested on: Enterococcus faecium; assay: Antimicrobial activity against vancomycin-resistant Enterococcus faecium ATCC 700221 by CLSI method; format: functional, organism-based
Method in brief: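 VRE E. faecium ATCC 700221 strain, tested by a modified CLSI susceptibility method. Methicillin and vancomycin served as positive controls. The read-outs were 50% growth inhibition (IC50) and minimum inhibitory concentration (MIC).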

| Structure (SMILES) | IC50 [1] [µg/mL] | MIC [1] [µg/mL] | IC50 ([2]; ATCC 90028, 48 h) [µg/mL] | MIC ([2]; ATCC 90028, 48 h) [µg/mL] | IC50 [4] [µg/mL] | IC90 [4] [µg/mL] | IC50 [5] [µg/mL] | IC90 [5] [µg/mL] | IC50 [6] [µg/mL] | IC90 [6] [µg/mL] | IC90 [7] [µg/mL] | IC50 [8] [µg/mL] | Activity [9] | Activity [10] | Activity [11] | Activity [12] | Activity [14] | IC50 [15] [µg/mL] | IC90 [15] [µg/mL] | also measured |
| --- | --- | --- | --- | --- | --- | --- | --- | --- | --- | --- | --- | --- | --- | --- | --- | --- | --- | --- | --- | --- |
| C[C@@H]1[C@H](O)[C@@H](C)/C=C/C=C/C=C/C=C/C=C/C=C/C=C/[C@H](O[C@@H]2O[C@H](C)[C@@H](O)[C@H](N)[C@@H]2O)C[C@@H]2O[C@](O)(C[C@@H](O)C[C@@H](O)[C@H](O)CC[C@@H](O)C[C@@H](O)CC(=O)O[C@H]1C)C[C@H](O)[C@H]2C(=O)O [AMPHOTERICIN B] | < 0.1 | 0.1 (≈ 0.108 µM) | < 0.1 | 0.1 (≈ 0.108 µM) | 0.2 (≈ 0.216 µM) | 0.5 (≈ 0.541 µM) | 0.9 (≈ 0.974 µM) | 1.4 (≈ 1.52 µM) | 0.2 (≈ 0.216 µM) | 0.4 (≈ 0.433 µM) | > 2 | > 2 |  |  |  |  |  |  |  | Activity [3]: inactive |
| CCCCCCCCCCCCCCCCC1=NC(C)CCC1 (configuration not stated) | 9.9 (≈ 30.8 µM) | 20 (≈ 62.2 µM) |  |  | 5 (≈ 15.5 µM) | 8.3 (≈ 25.8 µM) | > 10 | > 10 | > 10 | > 10 | > 10 | > 10 | inactive | inactive | inactive | inactive | inactive | 3.5 (≈ 10.9 µM) | 6.5 (≈ 20.2 µM) | Activity [13]: inactive |
| CCCCCCCCCCCCCCCC1=NC(C)CCC1 (configuration not stated) | 6.6 (≈ 21.5 µM) | 10 (≈ 32.5 µM) | 12.4 (≈ 40.3 µM) | 20 (≈ 65 µM) | 5.7 (≈ 18.5 µM) | 7.9 (≈ 25.7 µM) | > 10 | > 10 | 3.1 (≈ 10.1 µM) | > 10 | > 10 | > 10 | inactive | inactive | inactive | inactive |  | 2.7 (≈ 8.78 µM) | 3.6 (≈ 11.7 µM) | IC50 [16]: 19.4 µg/mL (≈ 63.1 µM); MIC [16]: 20 µg/mL (≈ 65 µM) |
| CCCCCCCCCCCCCCC1=NC(C)CCC1 (configuration not stated) | 8.3 (≈ 28.3 µM) | 13.3 (≈ 45.3 µM) | 17.1 (≈ 58.3 µM) |  | 6.7 (≈ 22.8 µM) | 9 (≈ 30.7 µM) | > 10 | > 10 | 3.4 (≈ 11.6 µM) | 8.8 (≈ 30 µM) | > 10 | > 10 | inactive | inactive | inactive | inactive | inactive | 4 (≈ 13.6 µM) | 6.8 (≈ 23.2 µM) | MIC [2]: inactive |
| NCCCC(N)(C(=O)O)C(F)F (configuration not stated) [EFLORNITHINE] |  |  |  |  |  |  |  |  |  |  |  |  |  |  |  |  |  | 6.1 (≈ 33.5 µM) | 12.1 (≈ 66.4 µM) |  |
